ChEMBL document CHEMBL5107950, “Structure-based design of haloperidol analogues as inhibitors of acetyltransferase Eis from Mycobacterium tuberculosis to overcome kanamycin resistance” (RSC Med Chem, 2021)
Values after ≈ are worked out from the molar mass of the structure shown. Active and inactive are the calls of the source. The rule behind the calls is not given here.

Experiments:
[1] = tested on: Mycolicibacterium smegmatis; assay: Synergistic antibacterial activity against Mycobacterium smegmatis mc2 155 assessed as fold reduction in MIC value at 8 ug/ml in presence of spectinomycin by checkerboard assay; assay type: functional; settings: dose 8 µg/ml
[2] = tested on: Mycobacterium tuberculosis; assay: Antibacterial activity against Mycobacterium tuberculosis H37Ra ATCC NRS22 assessed as inhibition of bacterial growth incubated upto 3 weeks hrs by resazurin dye based double-dilution method; assay type: functional; settings: H37Ra ATCC NRS22, 504 h
Outline: (§1)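 Double-dilution broth MIC. Media: M. smegmatis, Mueller-Hinton; M. abscessus, 7H9 + 0.05% Tween80 + 0.4% glycerol; mc²6230, 7H9 + 0.05% tyloxapol, 0.5% glycerol, 10% OADC, 0.2% casamino acids, 24 µg/mL pantothenate; other mycobacteria, 7H9 + 0.05% Tween80, 0.4% glycerol, 10% ADC. Inoculum from agar set to 0.5 McFarland, then diluted 1:100.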

[3] = tested on: Mycobacterium tuberculosis; assay: Antibacterial activity against Mycobacterium tuberculosis K204 assessed as inhibition of bacterial growth at 100 uM incubated for 24 hrs by Alamar blue assay; assay type: functional, organism-based
[4] = tested on: Mycolicibacterium smegmatis; assay: Antibacterial activity against Mycobacterium smegmatis mc2 155 assessed as inhibition of bacterial growth incubated upto 3 weeks hrs by resazurin dye based double-dilution method; assay type: functional; settings: mc2 155, 504 h; outline: as §1
N-acetyltransferase Eis [5] = target: T1, N-acetyltransferase Eis (Mycobacterium tuberculosis (strain ATCC 25618 / H37Rv), UniProt P9WFK7); assay: Inhibition of Mycobacterium tuberculosis Eis assessed as Eis-mediated kanamycin acetylation preincubated for 10 mins followed by substrate addition and measured for 2 to 5 mins using acetyl-CoA as substrate in presence of kanamycin by UV-Vis spectroscopy analysis
T1 sequence (P9WFK7 whole entry): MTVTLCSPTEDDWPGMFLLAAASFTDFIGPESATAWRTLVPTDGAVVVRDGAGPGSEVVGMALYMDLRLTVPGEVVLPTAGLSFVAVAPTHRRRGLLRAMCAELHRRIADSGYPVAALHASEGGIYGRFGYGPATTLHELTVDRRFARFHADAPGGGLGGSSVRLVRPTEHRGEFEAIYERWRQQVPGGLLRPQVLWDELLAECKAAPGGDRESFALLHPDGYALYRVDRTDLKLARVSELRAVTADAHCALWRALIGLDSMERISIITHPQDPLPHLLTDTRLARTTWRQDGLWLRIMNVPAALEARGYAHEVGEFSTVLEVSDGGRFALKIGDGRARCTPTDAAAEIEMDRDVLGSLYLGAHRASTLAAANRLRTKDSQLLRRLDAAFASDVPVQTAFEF
Outline: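 Recombinant Eis (1 µM) mixed with KAN (400 µM) in 50 mM Tris-HCl pH 8.0 and preincubated 10 min with 5-fold serially diluted inhibitor (10% DMSO in buffer). Reaction started with AcCoA and DTNB (2 mM each, as added). Absorbance read every 30 s for 20 min. Initial rates (first 2-5 min) fitted to Hill plot for IC50. At least triplicate.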

J774.A1 [6] = assay: Cytotoxicity against mouse J774.A1 cells assessed as reduction in cell viability at 25 uM incubated for 24 hrs by resazurin assay; assay type: toxicity, cell-based; settings: j774.a1, 24 h
Outline: (§2)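 Resazurin viability assay in DMEM + 10% FBS, 1% penicillin/streptomycin, 37 °C, 5% CO₂. Seeding: HEK-293 and J774A.1 at 1×10^4 cells/mL, A549 at 5×10^3 cells/mL. After 24 h, compounds added (0.78-200 μM, 0.5% DMSO final). Resazurin added 24 h later, read after 6 h. 1% Triton X as positive control. Quadruplicate.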

Mycobacterium avium = assay: Antibacterial activity against Mycobacterium avium ATCC 25921 assessed as inhibition of bacterial growth incubated upto 3 weeks hrs by resazurin dye based double-dilution method; assay type: functional; settings: ATCC 25921, 504 h; outline: as §1
[7] = tested on: Mycobacterium intracellulare; assay: Antibacterial activity against Mycobacterium intracellulare ATCC 13950 assessed as inhibition of bacterial growth incubated upto 3 weeks hrs by resazurin dye based double-dilution method; assay type: functional; settings: ATCC 13950, 504 h; outline: as §1
[8] = tested on: Mycobacteroides abscessus; assay: Antibacterial activity against Mycobacterium abscessus ATCC 19977 assessed as inhibition of bacterial growth incubated upto 3 weeks hrs by resazurin dye based double-dilution method; assay type: functional; settings: ATCC 19977, 504 h; outline: as §1
[9] = Metabolic stability in human liver microsomes at 2 to 4 uM incubated for 30 mins by LC-MS/MS analysis; assay type: ADME, Microsome; settings: dose 2-4 µM, read-out: Stability
Escherichia coli = assay: Antibacterial activity against Escherichia coli MC1061 assessed as inhibition of bacterial growth incubated upto 3 weeks hrs by resazurin dye based double-dilution method; assay type: functional, organism-based
A549 [10] = assay: Cytotoxicity against human A549 cells assessed as reduction in cell viability at 25 uM incubated for 24 hrs by resazurin assay; assay type: toxicity, cell-based; settings: a549, 24 h; outline: as §2
[11] = tested on: Mycobacterium tuberculosis; assay: Antibacterial activity against Mycobacterium tuberculosis H37Rv assessed as inhibition of bacterial growth at 100 uM incubated for 24 hrs by Alamar blue assay; assay type: functional, organism-based
HEK293 [12] = assay: Cytotoxicity against human HEK293 cells assessed as reduction in cell viability at 25 uM incubated for 24 hrs by resazurin assay; assay type: toxicity, cell-based; settings: hek293, 24 h; outline: as §2
[13] = Metabolic stability in mouse liver microsomes at 2 to 4 uM incubated for 30 mins by LC-MS/MS analysis; assay type: ADME, Microsome; settings: dose 2-4 µM, read-out: Stability
[14] = tested on: Mycolicibacterium smegmatis; assay: Synergistic antibacterial activity against Mycobacterium smegmatis mc2 155 assessed as fold reduction in MIC value at 8 ug/ml in presence of clarithromycin by checkerboard assay; assay type: functional; settings: dose 8 µg/ml
[15] = tested on: Mycobacterium tuberculosis; assay: Potentiation of kanamycin-induced antibacterial activity against Mycobacterium tuberculosis H37Rv assessed as kanamycin MIC incubated for 1 day followed by kanamycin addition for 6 days and by Alamar blue assay; assay type: functional; settings: 168 h, time 7 day
Outline: (§3)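 Mtb in 7H9 + 10% ADC, 0.05% Tween 80, 0.4% glycerol at 37 °C. Inoculum adjusted to OD600 0.2, diluted 1:25. Cells preincubated 24 h at 37 °C with compound (100 µL of 200 µM solution). KAN then added: H37Rv at 2.5 and 1.25 µg/mL; K204 at 10, 5, 2.5, 1.25 µg/mL. Incubated 6 days, AlamarBlue added, colour read at 24 and 48 h. MIC = lowest KAN with no colour change. At least twice in duplicate.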

N-acetyltransferase Eis [16] = target: T1, N-acetyltransferase Eis; assay: Competitive inhibition of Mycobacterium tuberculosis Eis assessed as reduction in Eis-mediated kanamycin acetylation preincubated for 10 mins followed by substrate addition and measured for 2 to 5 mins using acetyl-CoA as substrate in presence of kanamycin by Lineweaver-Burk plot analysis
Outline: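 Same DTNB-coupled Eis acetylation assay used for IC50, run as Michaelis-Menten kinetics with inhibitor at 0-1 μM. Vmax and Km from these fits used to determine mode of inhibition. Quadruplicate.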

[17] = tested on: Mycobacterium tuberculosis; assay: Potentiation of kanamycin-induced antibacterial activity against Mycobacterium tuberculosis K204 assessed as kanamycin MIC incubated for 1 day followed by kanamycin addition for 6 days and by Alamar blue assay; assay type: functional; settings: K204, 168 h, time 7 day; outline: as §3
J774.A1 [18] = assay: Cytotoxicity against mouse J774.A1 cells assessed as reduction in cell viability at 100 uM incubated for 24 hrs by resazurin assay; assay type: toxicity, cell-based; settings: j774.a1, 24 h; outline: as §2
A549 [19] = assay: Cytotoxicity against human A549 cells assessed as reduction in cell viability at 100 to 200 uM incubated for 24 hrs by resazurin assay; assay type: toxicity, cell-based; settings: a549, 24 h, dose 100-200 µM; outline: as §2
HEK293 [20] = assay: Cytotoxicity against human HEK293 cells assessed as reduction in cell viability at 200 uM incubated for 24 hrs by resazurin assay; assay type: toxicity, cell-based; settings: hek293, 24 h; outline: as §2

| SMILES | fold change (FC) [1] | MIC [2] | MIC [4] | IC50 (N-acetyltransferase Eis [5]) | MIC (Mycobacterium avium) | MIC [7] | MIC [8] | fold change (FC) [14] | MIC [15] | Ki (N-acetyltransferase Eis [16]) | MIC [17] | also measured |
| --- | --- | --- | --- | --- | --- | --- | --- | --- | --- | --- | --- | --- |
| CC(C)(C)c1ccc(C(=O)CCCN2CCC(O)(c3ccc(Cl)cc3)CC2)cc1 | 16 | 3.9 µM (≈ 1.61 µg/mL) | 15.6 µM (≈ 6.46 µg/mL) | > 200000 nM | 7.8 µM (≈ 3.23 µg/mL) | 7.8 µM (≈ 3.23 µg/mL) | > 62.5 µM | 4 | – | – | – | inhibition [3]: Active; Activity (J774.A1 [6]): Toxic; remaining at 0.5 h [9]: 60%; inhibition (Escherichia coli): Active; Activity (A549 [10]): Toxic; inhibition [11]: Active; Activity (HEK293 [12]): Toxic; remaining at 0.5 h [13]: 68% |
| O=C(CCCN1CCC(O)(c2ccc(F)cc2)CC1)c1ccc(F)cc1 | 16 | > 62.5 µM | > 62.5 µM | 760 nM | > 62.5 µM | > 62.5 µM | > 62.5 µM | 4 | ≤ 1.25 µg/mL | 910 nM | 5 µg/mL | – |
| O=C(CCCN1CCC(O)(c2ccc(Br)cc2)CC1)c1ccc(F)cc1 [BROMPERIDOL] | 16 | > 62.5 µM | > 62.5 µM | 520 nM | 62.5 µM (≈ 26.3 µg/mL) | 62.5 µM (≈ 26.3 µg/mL) | > 62.5 µM | 4 | ≤ 1.25 µg/mL | 240 nM | 5 µg/mL | – |
| O=C(CCCN1CCC(O)(c2ccc(Cl)cc2)CC1)c1ccc(Br)cc1 | – | 31.3 µM (≈ 13.7 µg/mL) | > 62.5 µM | > 200000 nM | > 62.5 µM | > 62.5 µM | > 62.5 µM | – | ≤ 1.25 µg/mL | – | > 10 µg/mL | Activity (J774.A1 [18]): 100%; Activity (A549 [19]): 70%; Activity (HEK293 [20]): Non-Toxic |
